Data reported in ChEMBL document CHEMBL5257027 (Eur J Med Chem, 2016).

Experiments:
PC-3 [1] = test: Antiproliferative activity against human PC-3 cells assessed as reduction in cell growth; format: functional
Method in brief: (§1)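 NCI five-dose testing across the 58-line panel gives GI50, TGI and LC50 for each line. Subpanel lines report mean GI50 for each of the nine cancer types.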

MDA-MB-468 [2] = test: Antiproliferative activity against human MDA-MB-468 cells assessed as reduction in cell growth; format: functional; method in brief: as §1
COLO 205 [3] = test: Antiproliferative activity against human COLO 205 cells assessed as reduction in cell growth; format: functional; method in brief: as §1
[4] = tested on: Panel leukemia (Carcinoma cell lines); test: Antiproliferative activity against human Panel leukemia (5 Carcinoma cell lines) assessed as reduction in mean cell growth; format: functional; method in brief: as §1
SNB-75 [5] = test: Antiproliferative activity against human SNB-75 cells assessed as reduction in cell growth; format: functional; method in brief: as §1
[6] = Antiproliferative activity against human Panel non-small cell lung cancer (8 Carcinoma cell lines) assessed as reduction in mean cell growth; format: functional; conditions: Non-small cell lung cancer cell line; method in brief: as §1
SNB-75 [7] = test: Cytotoxicity against human SNB-75 cells; format: functional; conditions: read-out: LC50 (the source's name)
Method in brief: (§2)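 Run in the US NCI 58-cell-line screen covering nine cancer types (leukemia, NSCLC, colon, CNS, melanoma, ovarian, renal, prostate, breast). Five-dose mode gave GI50, TGI and LC50 values for each cell line. In the single-dose pre-screen, % inhibition was taken as 100 minus growth percentage.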

[8] = tested on: Panel ovarian (Carcinoma cell lines); test: Antiproliferative activity against human Panel ovarian (7 Carcinoma cell lines) assessed as reduction in mean cell growth; format: functional; method in brief: as §1
K562 [9] = test: Cytotoxicity against human k562 cells; format: functional; conditions: read-out: LC50 (the source's name); method in brief: as §2
HCT-15 [10] = test: Cytotoxicity against human HCT-15 cells; format: functional; conditions: read-out: LC50 (the source's name); method in brief: as §2
[11] = tested on: Panel renal (Carcinoma cell lines); test: Antiproliferative activity against human Panel renal (8 Carcinoma cell lines) assessed as reduction in mean cell growth; format: functional; method in brief: as §1
K562 [12] = test: Antiproliferative activity against human K562 cells assessed as reduction in cell growth; format: functional; method in brief: as §1
[13] = tested on: Panel prostate (Carcinoma cell lines); test: Antiproliferative activity against human Panel prostate (2 Carcinoma cell lines) assessed as reduction in mean cell growth; format: functional; method in brief: as §1
RXF 393 [14] = test: Antiproliferative activity against human RXF 393 cells assessed as total growth inhibition; format: functional; method in brief: as §1
HCT-15 [15] = test: Antiproliferative activity against human HCT-15 cells assessed as total growth inhibition; format: functional; method in brief: as §1
RXF 393 [16] = test: Antiproliferative activity against human RXF 393 cells assessed as reduction in cell growth; format: functional; method in brief: as §1
K562 [17] = test: Antiproliferative activity against human K562 cells assessed as total growth inhibition; format: functional; method in brief: as §1
[18] = tested on: Panel melanoma (Carcinoma cell lines); test: Antiproliferative activity against human Panel melanoma (9 Carcinoma cell lines) assessed as reduction in mean cell growth; format: functional; method in brief: as §1
[19] = tested on: Panel breast (Carcinoma cell lines); test: Antiproliferative activity against human Panel breast (6 Carcinoma cell lines) assessed as reduction in mean cell growth; format: functional; method in brief: as §1
NCI/ADR-RES [20] = test: Antiproliferative activity against human NCI/ADR-RES cells assessed as total growth inhibition; format: functional; method in brief: as §1
[21] = tested on: Panel colon (Carcinoma cell lines); test: Antiproliferative activity against human Panel colon (7 Carcinoma cell lines) assessed as reduction in mean cell growth; format: functional; method in brief: as §1
MDA-MB-468 [22] = test: Cytotoxicity against human MDA-MB-468 cells; format: functional; conditions: read-out: LC50 (the source's name); method in brief: as §2
COLO 205 [23] = test: Antiproliferative activity against human COLO 205 cells assessed as total growth inhibition; format: functional; method in brief: as §1
[24] = tested on: Panel CNS (Carcinoma cell lines); test: Antiproliferative activity against human Panel CNS (6 Carcinoma cell lines) assessed as reduction in mean cell growth; format: functional; method in brief: as §1
PC-3 [25] = test: Antiproliferative activity against human PC-3 cells assessed as total growth inhibition; format: functional; method in brief: as §1
NCI/ADR-RES [26] = test: Antiproliferative activity against human NCI/ADR-RES cells assessed as reduction in cell growth; format: functional; method in brief: as §1
MDA-MB-468 [27] = test: Antiproliferative activity against human MDA-MB-468 cells assessed as total growth inhibition; format: functional; method in brief: as §1
SNB-75 [28] = test: Antiproliferative activity against human SNB-75 cells assessed as total growth inhibition; format: functional; method in brief: as §1
[29] = target: Epidermal growth factor receptor (Homo sapiens) (UniProt P00533); test: Inhibition of EGFR (unknown origin) at 10 uM using […] as substrate incubated for 40 mins in presence of [gamma33P]ATP by scintillation counting based hotspot kinase assay relative to control
[30] = target: RAF proto-oncogene serine/threonine-protein kinase (Homo sapiens, UniProt P04049); test: Inhibition of RAF1 (unknown origin) at 10 uM using […] as substrate incubated for 40 mins in presence of [gamma33P]ATP by scintillation counting based hotspot kinase assay relative to control
Homo sapiens = species: Homo sapiens; test: Inhibition of ABL […] mutant (unknown origin) at 10 uM using […] as substrate incubated for 40 mins in presence of [gamma33P]ATP by scintillation counting based hotspot kinase assay relative to control
[31] = tested on: Serine/threonine-protein kinase B-raf (Homo sapiens), P15056 [V600E]; test: Inhibition of B-RAF V600E mutant (unknown origin) at 10 uM using […] as substrate incubated for 40 mins in presence of [gamma33P]ATP by scintillation counting based hotspot kinase assay relative to control
NCI/ADR-RES [32] = test: Cytotoxicity against human NCI/ADR-RES cells; format: functional; method in brief: as §2
SK-MEL-5 [33] = test: Cytotoxicity against human SK-MEL-5 cells; format: functional; method in brief: as §2
COLO 205 [34] = test: Cytotoxicity against human COLO 205 cells; format: functional; method in brief: as §2
HCT-15 [35] = test: Antiproliferative activity against human HCT-15 cells assessed as reduction in cell growth; format: functional; method in brief: as §1
[36] = target: Tyrosine-protein kinase ABL1 (Homo sapiens) (UniProt P00519); test: Inhibition of ABL (unknown origin) at 10 uM using […] as substrate incubated for 40 mins in presence of [gamma33P]ATP by scintillation counting based hotspot kinase assay relative to control
SK-MEL-5 [37] = test: Antiproliferative activity against human SK-MEL-5 cells assessed as reduction in cell growth; format: functional; method in brief: as §1
HOP-92 [38] = test: Antiproliferative activity against human HOP-92 cells assessed as reduction in cell growth; format: functional; method in brief: as §1
[39] = Antiproliferative activity against human Panel NCI-58 (58 Carcinoma cell lines) assessed as reduction in mean cell growth at 10 uM; format: functional; parameters: scale not given: the % may be the effect or the level left
Method in brief: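 NCI 58-cell-line screen covering leukemia, NSCLC, colon, CNS, melanoma, ovarian, renal, prostate and breast lines. Compounds given once at […] (micromolar per the line). Percent inhibition taken as 100 minus growth percent. Panel line reports the mean over all 58 lines.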

[40] = target: Serine/threonine-protein kinase B-raf (Homo sapiens) (UniProt P15056); test: Inhibition of B-RAF (unknown origin) at 10 uM using […] as substrate incubated for 40 mins in presence of [gamma33P]ATP by scintillation counting based hotspot kinase assay relative to control
PC-3 [41] = test: Cytotoxicity against human PC-3 cells; format: functional; method in brief: as §2
HOP-92 [42] = test: Cytotoxicity against human HOP-92 cells; format: functional; method in brief: as §2
SK-MEL-5 [43] = test: Antiproliferative activity against human SK-MEL-5 cells assessed as total growth inhibition; format: functional; method in brief: as §1
HOP-92 [44] = test: Antiproliferative activity against human HOP-92 cells assessed as total growth inhibition; format: functional; method in brief: as §1
RXF 393 [45] = test: Cytotoxicity against human RXF 393 cells; format: functional; method in brief: as §2

Sequence of RAF proto-oncogene serine/threonine-protein kinase (P04049 whole entry): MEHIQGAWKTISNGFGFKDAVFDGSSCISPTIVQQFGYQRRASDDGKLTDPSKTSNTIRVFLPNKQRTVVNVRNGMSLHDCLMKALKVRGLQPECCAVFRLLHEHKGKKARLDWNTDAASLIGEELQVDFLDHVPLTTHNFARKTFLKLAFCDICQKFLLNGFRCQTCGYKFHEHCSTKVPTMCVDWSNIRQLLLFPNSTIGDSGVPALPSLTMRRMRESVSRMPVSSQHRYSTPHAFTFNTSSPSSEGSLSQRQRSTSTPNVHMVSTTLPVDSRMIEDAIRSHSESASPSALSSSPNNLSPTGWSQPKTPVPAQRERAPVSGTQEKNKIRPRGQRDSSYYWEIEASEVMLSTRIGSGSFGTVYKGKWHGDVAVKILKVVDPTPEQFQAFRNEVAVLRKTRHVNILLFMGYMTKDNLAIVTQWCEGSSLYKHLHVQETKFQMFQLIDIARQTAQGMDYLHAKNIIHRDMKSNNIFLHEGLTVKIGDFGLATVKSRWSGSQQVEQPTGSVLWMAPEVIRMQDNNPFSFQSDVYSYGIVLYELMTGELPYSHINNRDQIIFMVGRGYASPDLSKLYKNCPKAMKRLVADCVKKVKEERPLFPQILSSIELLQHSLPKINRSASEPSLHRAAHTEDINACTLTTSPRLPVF
Sequence of Serine/threonine-protein kinase B-raf (Homo sapiens), P15056 [V600E] (P15056 whole entry V600E): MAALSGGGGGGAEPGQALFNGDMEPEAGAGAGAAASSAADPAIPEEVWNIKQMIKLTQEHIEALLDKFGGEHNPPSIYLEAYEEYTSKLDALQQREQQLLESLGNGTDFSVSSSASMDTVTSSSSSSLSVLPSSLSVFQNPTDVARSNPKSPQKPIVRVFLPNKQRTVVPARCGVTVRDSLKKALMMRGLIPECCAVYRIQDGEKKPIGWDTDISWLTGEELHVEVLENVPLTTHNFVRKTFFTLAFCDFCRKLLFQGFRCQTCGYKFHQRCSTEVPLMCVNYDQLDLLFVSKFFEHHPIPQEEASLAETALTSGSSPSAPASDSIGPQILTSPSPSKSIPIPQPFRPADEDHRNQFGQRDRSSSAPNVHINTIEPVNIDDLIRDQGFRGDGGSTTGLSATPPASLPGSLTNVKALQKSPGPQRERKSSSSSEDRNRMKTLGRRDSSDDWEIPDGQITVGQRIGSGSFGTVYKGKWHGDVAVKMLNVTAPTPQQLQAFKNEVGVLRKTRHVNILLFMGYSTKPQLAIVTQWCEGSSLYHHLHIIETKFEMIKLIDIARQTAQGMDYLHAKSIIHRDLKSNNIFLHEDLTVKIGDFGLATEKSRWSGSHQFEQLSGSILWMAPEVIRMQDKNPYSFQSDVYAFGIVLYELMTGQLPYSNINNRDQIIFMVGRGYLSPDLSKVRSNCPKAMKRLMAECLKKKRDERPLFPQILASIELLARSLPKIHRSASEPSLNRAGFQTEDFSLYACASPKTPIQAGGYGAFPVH
Sequence of Tyrosine-protein kinase ABL1 (Homo sapiens) (P00519 whole entry): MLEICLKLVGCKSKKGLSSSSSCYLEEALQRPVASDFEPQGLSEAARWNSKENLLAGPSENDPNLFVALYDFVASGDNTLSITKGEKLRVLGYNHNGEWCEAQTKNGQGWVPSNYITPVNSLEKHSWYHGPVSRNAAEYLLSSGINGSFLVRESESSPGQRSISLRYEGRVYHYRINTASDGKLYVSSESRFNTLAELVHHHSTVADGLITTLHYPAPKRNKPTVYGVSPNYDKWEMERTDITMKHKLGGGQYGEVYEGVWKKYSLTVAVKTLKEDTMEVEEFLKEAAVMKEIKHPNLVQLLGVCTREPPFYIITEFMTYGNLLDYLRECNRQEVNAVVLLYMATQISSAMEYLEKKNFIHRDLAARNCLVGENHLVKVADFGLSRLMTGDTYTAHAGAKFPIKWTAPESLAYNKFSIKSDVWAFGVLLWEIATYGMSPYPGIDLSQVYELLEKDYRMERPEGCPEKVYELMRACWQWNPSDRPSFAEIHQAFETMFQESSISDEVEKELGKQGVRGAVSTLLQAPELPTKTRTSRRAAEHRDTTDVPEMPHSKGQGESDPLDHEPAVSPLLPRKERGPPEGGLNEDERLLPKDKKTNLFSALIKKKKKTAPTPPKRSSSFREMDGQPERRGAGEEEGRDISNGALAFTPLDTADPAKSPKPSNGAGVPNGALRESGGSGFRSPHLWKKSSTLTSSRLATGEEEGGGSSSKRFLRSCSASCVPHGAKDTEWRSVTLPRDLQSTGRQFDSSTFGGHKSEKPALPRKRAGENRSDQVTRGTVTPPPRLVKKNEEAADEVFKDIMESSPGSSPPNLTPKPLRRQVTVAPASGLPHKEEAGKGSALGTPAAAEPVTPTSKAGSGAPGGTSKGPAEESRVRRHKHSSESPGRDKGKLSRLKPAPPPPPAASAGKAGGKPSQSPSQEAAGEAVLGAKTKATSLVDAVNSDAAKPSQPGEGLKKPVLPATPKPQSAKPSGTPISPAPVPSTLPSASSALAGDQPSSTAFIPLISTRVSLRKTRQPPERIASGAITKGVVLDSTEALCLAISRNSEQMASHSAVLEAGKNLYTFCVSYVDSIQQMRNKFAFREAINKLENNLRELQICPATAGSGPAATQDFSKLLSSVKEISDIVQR
Sequence of Serine/threonine-protein kinase B-raf (Homo sapiens) (P15056 whole entry): as the sequence (P15056 whole entry V600E) above, with E600V counted along it
Sequence of Epidermal growth factor receptor (Homo sapiens) (P00533 whole entry): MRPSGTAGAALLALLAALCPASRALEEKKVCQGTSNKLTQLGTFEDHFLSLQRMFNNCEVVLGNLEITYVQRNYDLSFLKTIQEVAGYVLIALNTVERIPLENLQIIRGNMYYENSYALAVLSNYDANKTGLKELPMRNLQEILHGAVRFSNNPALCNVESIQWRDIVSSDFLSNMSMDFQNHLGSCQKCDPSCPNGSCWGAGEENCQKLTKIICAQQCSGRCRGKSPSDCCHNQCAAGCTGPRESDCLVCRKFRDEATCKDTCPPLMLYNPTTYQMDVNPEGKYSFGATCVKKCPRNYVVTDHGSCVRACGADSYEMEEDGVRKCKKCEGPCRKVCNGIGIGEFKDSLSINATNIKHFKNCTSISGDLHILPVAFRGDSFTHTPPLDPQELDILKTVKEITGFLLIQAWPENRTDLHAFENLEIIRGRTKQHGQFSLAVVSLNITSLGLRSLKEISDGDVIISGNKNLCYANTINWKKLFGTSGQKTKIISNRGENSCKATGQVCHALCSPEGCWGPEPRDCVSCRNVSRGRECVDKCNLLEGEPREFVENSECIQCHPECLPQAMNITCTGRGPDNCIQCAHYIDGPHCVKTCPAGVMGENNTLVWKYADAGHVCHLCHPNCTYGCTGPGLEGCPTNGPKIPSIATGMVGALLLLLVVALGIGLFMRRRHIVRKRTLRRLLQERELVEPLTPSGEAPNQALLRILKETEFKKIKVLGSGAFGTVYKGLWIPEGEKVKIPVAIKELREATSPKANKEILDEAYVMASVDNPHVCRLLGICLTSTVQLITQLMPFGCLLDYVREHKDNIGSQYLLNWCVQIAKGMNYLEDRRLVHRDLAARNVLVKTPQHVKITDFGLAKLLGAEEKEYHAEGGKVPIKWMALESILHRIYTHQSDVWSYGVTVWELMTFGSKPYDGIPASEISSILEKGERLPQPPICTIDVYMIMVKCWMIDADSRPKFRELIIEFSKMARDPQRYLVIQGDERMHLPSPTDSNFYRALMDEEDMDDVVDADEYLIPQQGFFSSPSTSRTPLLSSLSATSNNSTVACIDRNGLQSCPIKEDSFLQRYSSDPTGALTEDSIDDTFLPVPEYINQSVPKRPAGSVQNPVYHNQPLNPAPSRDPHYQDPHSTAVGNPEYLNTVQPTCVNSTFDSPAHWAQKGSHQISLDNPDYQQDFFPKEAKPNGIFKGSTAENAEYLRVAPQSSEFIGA

## CNC(=O)c1cc(Oc2ccc(NC(=O)Nc3ccc(Cl)c(C(F)(F)F)c3)cc2)ccn1 [SORAFENIB]
PC-3 [1]
  GI50: 1.99 µM
MDA-MB-468 [2]
  GI50: 1.99 µM
COLO 205 [3]
  GI50: 1.99 µM
[4]
  GI50: 2.43 µM
SNB-75 [5]
  GI50: 3.16 µM
[6]
  GI50: 2.25 µM
SNB-75 [7]
  CC50: 7.94 µM
[8]
  GI50: 2.88 µM
K562 [9]
  CC50: 100 µM
HCT-15 [10]
  CC50: 50.1 µM
[11]
  GI50: 2.94 µM
K562 [12]
  GI50: 3.16 µM
[13]
  GI50: 2.58 µM
RXF 393 [14]
  TGI: 10 µM
HCT-15 [15]
  TGI: 10 µM
RXF 393 [16]
  GI50: 2.51 µM
K562 [17]
  TGI: 100 µM
[18]
  GI50: 1.87 µM
[19]
  GI50: 2.17 µM
NCI/ADR-RES [20]
  TGI: 15.8 µM
[21]
  GI50: 2.19 µM
MDA-MB-468 [22]
  CC50: 50.1 µM
COLO 205 [23]
  TGI: 5.01 µM
[24]
  GI50: 2.33 µM

## COc1cccc(-c2nn(-c3ccccc3)cc2-c2ccnc(NCCNC(=O)Nc3cccc(C(F)(F)F)c3)c2)c1
PC-3 [1]
  GI50: 2.02 µM
PC-3 [25]
  TGI: 15.7 µM
NCI/ADR-RES [26]
  GI50: 2.22 µM
MDA-MB-468 [2]
  GI50: 1.7 µM
MDA-MB-468 [27]
  TGI: 3.5 µM
SNB-75 [28]
  TGI: 100 µM
COLO 205 [3]
  GI50: 1.88 µM
[29]
  inhibition: -2.09%
[4]
  GI50: 2.04 µM
SNB-75 [5]
  GI50: 1.62 µM
[30]
  inhibition: 45.1%
Homo sapiens
  inhibition: 2.92%
[31]
  inhibition: 36.2%
NCI/ADR-RES [32]
  LC50: 100 µM
[6]
  GI50: 2.03 µM
SNB-75 [7]
  CC50: 100 µM
[8]
  GI50: 2.54 µM
SK-MEL-5 [33]
  LC50: 7.82 µM
K562 [9]
  CC50: 100 µM
COLO 205 [34]
  LC50 (lethal concentration 50%): 6.95 µM
HCT-15 [35]
  GI50: 1.7 µM
HCT-15 [10]
  CC50: 100 µM
[11]
  GI50: 2.14 µM
K562 [12]
  GI50: 2.13 µM
[13]
  GI50: 3.09 µM
[36]
  inhibition: 13.4%
RXF 393 [14]
  TGI: 4.63 µM
HCT-15 [15]
  TGI: 4.7 µM
RXF 393 [16]
  GI50: 1.53 µM
SK-MEL-5 [37]
  GI50: 1.73 µM
K562 [17]
  TGI: 100 µM
[18]
  GI50: 1.91 µM
HOP-92 [38]
  GI50: 1.46 µM
[39]
  Activity: >80%
[19]
  GI50: 2.23 µM
NCI/ADR-RES [20]
  TGI: 5.75 µM
[40]
  inhibition: 14%
[21]
  GI50: 1.98 µM
COLO 205 [23]
  TGI: 3.34 µM
[24]
  GI50: 2.07 µM
PC-3 [41]
  LC50: 100 µM
HOP-92 [42]
  LC50: 100 µM
SK-MEL-5 [43]
  TGI: 3.55 µM
HOP-92 [44]
  TGI: 7.65 µM
RXF 393 [45]
  LC50: 25 µM

## COc1cccc(-c2nn(-c3ccccc3)cc2-c2ccnc(NCCCNC(=O)c3cccc(C(F)(F)F)c3)c2)c1
PC-3 [1]
  GI50: 3.18 µM
NCI/ADR-RES [26]
  GI50: 3.54 µM
MDA-MB-468 [2]
  GI50: 1.95 µM
COLO 205 [3]
  GI50: 3.33 µM
SNB-75 [5]
  GI50: 17 µM
HCT-15 [35]
  GI50: 3.4 µM
K562 [12]
  GI50: 3.69 µM
RXF 393 [16]
  GI50: 2.2 µM
SK-MEL-5 [37]
  GI50: 1.54 µM
HOP-92 [38]
  GI50: 2.48 µM
